pEC50, pIC50: −log10 of the molar value. One block for each molecule: values may come before it.
Assays:
[1] = Inhibition of mouse P-gp
[2] = molecular target: T1, ATP-dependent translocase ABCB1 (Homo sapiens, UniProt P08183); assay: Reversal of Pgp-1-mediated multidrug resistance in human SW620 cells assessed as potentiation of paclitaxel cytotoxicity at 1 uM treated for 2 hrs prior to paclitaxel challenge measured after 72 hrs by MTT assay relative to paclitaxel alone-treated control; format: cell-based; settings: sw-620, 72 h
Outline: (§1)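 MTT reversal assay. Cells seeded 5000–6000/well and attached 24 h; modulator added 2 h before graded paclitaxel; 72 h at 37 °C; MTT 4 h, DMSO solubilisation, A570. Paclitaxel IC50 taken from killing curves. Fold-resistance = paclitaxel IC50 (± modulator) ÷ paclitaxel IC50 in parental SW620 or HEK293. Four independent experiments in triplicate, mean ± SEM. Cells drug-free >2 weeks beforehand.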

[3] = molecular target: T1, ATP-dependent translocase ABCB1; assay: Reversal of Pgp-1-mediated multidrug resistance in human SW620 cells assessed as potentiation of paclitaxel cytotoxicity at 3 uM treated for 2 hrs prior to paclitaxel challenge measured after 72 hrs by MTT assay relative to paclitaxel alone-treated control; format: cell-based; settings: sw-620, 72 h; outline: as §1
[4] = molecular target: T1, ATP-dependent translocase ABCB1; assay: Displacement of […] from ABCB1 (unknown origin) expressed in High Five insect cell membrane preincubated for 10 mins by autoradiography
Outline: (§2)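 Compound 0–20 μM, 10 min at 37 °C. Then [125I]-IAAP (2200 Ci/mmol; 4–6 nM) added for 5 min under minimal light. UV 365 nm for 10 min, labeling read by autoradiography. Two independent experiments; curve fitted by one-phase decay.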

[5] = Retention time of the compound by HPLC analysis; format: physicochemical
Outline: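 Reverse-phase C18 HPLC, isocratic acetonitrile/water 60:40, 1.0 mL/min, UV 254 nm; purity from major-peak area.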

[6] = molecular target: T1, ATP-dependent translocase ABCB1; assay: Reversal of Pgp-1-mediated multidrug resistance in human HEK293 cells overexpressing human ABCB1 assessed as potentiation of paclitaxel cytotoxicity at 3 uM treated for 2 hrs prior to paclitaxel challenge measured after 72 hrs by MTT assay relative to paclitaxel alone-treated control; format: cell-based; settings: hek293, 72 h; outline: as §1
[7] = molecular target: T1, ATP-dependent translocase ABCB1; assay: Reversal of Pgp-1-mediated multidrug resistance in human SW620 cells assessed as potentiation of paclitaxel cytotoxicity at 10 uM treated for 2 hrs prior to paclitaxel challenge measured after 72 hrs by MTT assay relative to paclitaxel alone-treated control; format: cell-based; settings: sw-620, 72 h
Outline: (§3)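 Cells seeded at 5000–6000/well, attached 24 h at 37 °C, 5% CO2, then preincubated 2 h ± reversal agent before paclitaxel dilutions; after 72 h, MTT (4 mg/mL) 4 h, formazan dissolved in DMSO, absorbance 570 nm. Paclitaxel IC50 from killing curves; fold-resistance = IC50 divided by parental paclitaxel IC50. Four independent experiments in triplicate. HEK lines kept with G418 (2 mg/mL).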

[8] = molecular target: T1, ATP-dependent translocase ABCB1; assay: Reversal of Pgp-1-mediated multidrug resistance in human HEK293 cells assessed as potentiation of paclitaxel cytotoxicity at 3 uM treated for 2 hrs prior to paclitaxel challenge measured after 72 hrs by MTT assay relative to paclitaxel alone-treated control; format: cell-based; settings: hek293, 72 h; outline: as §1
[9] = molecular target: T1, ATP-dependent translocase ABCB1; assay: Reversal of Pgp-1-mediated multidrug resistance in human HEK293 cells overexpressing human ABCB1 assessed as potentiation of paclitaxel cytotoxicity at 1 uM treated for 2 hrs prior to paclitaxel challenge measured after 72 hrs by MTT assay relative to paclitaxel alone-treated control; format: cell-based; settings: hek293, 72 h; outline: as §1
[10] = molecular target: T1, ATP-dependent translocase ABCB1; assay: Stimulation of ATPase activity of ABCB1 (unknown origin) expressed in High Five insect cell membrane assessed as ATP hydrolysis at >2.5 uM relative to control
[11] = molecular target: T1, ATP-dependent translocase ABCB1; assay: Stimulation of ATPase activity of ABCB1 (unknown origin) expressed in High Five insect cell membrane assessed as ATP hydrolysis at 0.5 to 2.5 uM relative to control
[12] = molecular target: T1, ATP-dependent translocase ABCB1; assay: Stimulation of ATPase activity of ABCB1 (unknown origin) expressed in High Five insect cell membrane assessed as ATP hydrolysis
Outline: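 Vanadate-sensitive ATPase of P-gp in crude High Five membranes (10 μg protein/100 μL). Compound 0–10 μM, with and without 0.3 mM sodium orthovanadate, in ATPase assay buffer. […] Three independent experiments in duplicate, mean ± SEM.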

[13] = molecular target: T1, ATP-dependent translocase ABCB1; assay: Reversal of Pgp-1-mediated multidrug resistance in human HEK293 cells assessed as potentiation of paclitaxel cytotoxicity at 1 uM treated for 2 hrs prior to paclitaxel challenge measured after 72 hrs by MTT assay relative to paclitaxel alone-treated control; format: cell-based; settings: hek293, 72 h; outline: as §1
[14] = Cytotoxicity against human SW620/Ad300 cells overexpressing ABCB1 assessed as cell survival at 10 uM by MTT assay; format: ADME, cell-based, SW-620; settings: SW620/Ad300 cells that overexpress ABCB1, read-out: Activity
Outline: (§4)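 Cells seeded at 5000–6000 per well in triplicate, attached 24 h at 37 °C, 5% CO2, then exposed to compound for 72 h. MTT (4 mg/mL) added for 4 h, formazan dissolved in DMSO, absorbance read at 570 nm. Four independent experiments. HEK/ABCB1 and HEK293 kept in DMEM with G418 (2 mg/mL). All lines drug-free for over 2 weeks beforehand.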

[15] = molecular target: T1, ATP-dependent translocase ABCB1; assay: Reversal of Pgp-1-mediated multidrug resistance in human SW620/Ad300 cells overexpressing ABCB1 assessed as potentiation of paclitaxel cytotoxicity at 1 uM treated for 2 hrs prior to paclitaxel challenge measured after 72 hrs by MTT assay relative to paclitaxel alone-treated control; format: cell-based; settings: sw-620, 72 h; outline: as §1
[16] = Cytotoxicity against human SW620 cells assessed as cell survival at 10 uM by MTT assay; format: cell-based, SW-620; settings: read-out: Activity; outline: as §4
[17] = molecular target: T1, ATP-dependent translocase ABCB1; assay: Inhibition of human wild type P-gp expressed in BacMam virus infected human HeLa cells assessed as calcein-AM accumulation after 10 mins by flow cytometry; format: cell-based
Outline: (§5)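 HeLa cells transduced with BacMam WT-P-gp (10–15 particles/cell); 10 mM butyric acid added after 3–4 h, grown overnight at 37 °C. Trypsinized cells exposed to compound, then 0.5 μM calcein-AM for 10 min at 37 °C in the dark. […] Two independent experiments in triplicate, ± SD.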

[18] = Retardation factor of the compound using EtOAc-n-hexane at ratio of 3:2 by thin layer chromatography; format: physicochemical
[19] = Cytotoxicity against human HEK293 cells overexpressing human ABCB1 assessed as cell survival at 10 uM by MTT assay; format: ADME, cell-based; settings: HEK293 cells that overexpress human ABCB1, read-out: Activity; outline: as §4
[20] = molecular target: T1, ATP-dependent translocase ABCB1; assay: Reversal of Pgp-1-mediated multidrug resistance in human SW620/Ad300 cells overexpressing ABCB1 assessed as potentiation of paclitaxel cytotoxicity at 10 uM treated for 2 hrs prior to paclitaxel challenge measured after 72 hrs by MTT assay relative to paclitaxel alone-treated control; format: cell-based; settings: sw-620, 72 h; outline: as §3
[21] = Cytotoxicity against human HEK293 cells assessed as cell survival at 10 uM by MTT assay; format: cell-based; settings: read-out: Activity; outline: as §4
[22] = molecular target: T1, ATP-dependent translocase ABCB1; assay: Reversal of Pgp-1-mediated multidrug resistance in human SW620/Ad300 cells overexpressing ABCB1 assessed as potentiation of paclitaxel cytotoxicity at 3 uM treated for 2 hrs prior to paclitaxel challenge measured after 72 hrs by MTT assay relative to paclitaxel alone-treated control; format: cell-based; settings: sw-620, 72 h; outline: as §1
[23] = molecular target: T1, ATP-dependent translocase ABCB1; assay: Reversal of Pgp-1-mediated multidrug resistance in human HEK293 cells assessed as potentiation of paclitaxel cytotoxicity at 10 uM treated for 2 hrs prior to paclitaxel challenge measured after 72 hrs by MTT assay relative to paclitaxel alone-treated control; format: cell-based; settings: hek293, 72 h; outline: as §3
[24] = molecular target: T1, ATP-dependent translocase ABCB1; assay: Reversal of Pgp-1-mediated multidrug resistance in human HEK293 cells overexpressing human ABCB1 assessed as potentiation of paclitaxel cytotoxicity at 10 uM treated for 2 hrs prior to paclitaxel challenge measured after 72 hrs by MTT assay relative to paclitaxel alone-treated control; format: cell-based; settings: hek293, 72 h; outline: as §3
[25] = molecular target: T1, ATP-dependent translocase ABCB1; assay: Displacement of […] from ABCB1 (unknown origin) expressed in High Five insect cell membrane at >5 uM preincubated for 10 mins by autoradiography; settings: for inhibition (INH): human; outline: as §2
[26] = molecular target: T1, ATP-dependent translocase ABCB1; assay: Inhibition of human P-gp
[27] = Cytotoxicity against human SW620 cells assessed as cell survival at 3 uM by MTT assay; format: cell-based, SW-620; settings: read-out: Activity
Outline: (§6)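 MTT survival. Cells seeded 5000–6000/well, attached 24 h at 37 °C, 5% CO2; test agent for 72 h; MTT 4 mg/mL stock added, 4 h at 37 °C; formazan dissolved in DMSO, A570 read. Four independent experiments, each in triplicate. SW620/Ad300 is the doxorubicin-selected P-gp subline of SW620; HEK293 grown in DMEM with G418 (2 mg/mL). All cells kept drug-free >2 weeks before assay.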

[28] = Cytotoxicity against human HEK293 cells assessed as cell survival at 3 uM by MTT assay; format: cell-based; settings: read-out: Activity; outline: as §6
[29] = Cytotoxicity against human SW620/Ad300 cells overexpressing ABCB1 assessed as cell survival at 3 uM by MTT assay; format: ADME, cell-based, SW-620; settings: SW620/Ad300 cells that overexpress ABCB1, read-out: Activity; outline: as §6
[30] = Cytotoxicity against human HEK293 cells overexpressing human ABCB1 assessed as cell survival at 3 uM by MTT assay; format: ADME, cell-based; settings: HEK293 cells that overexpress human ABCB1, read-out: Activity
Outline: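 HEK293 cells stably transfected with human ABCB1 cDNA, kept in DMEM with G418 (2 mg/mL) and drug-free for over 2 weeks. Cells seeded at 5000–6000/well, attached 24 h at 37 °C, 5% CO2, then exposed 72 h to modulator. MTT (4 mg/mL) added for 4 h, formazan dissolved in DMSO, absorbance read at 570 nm. Four independent experiments, each in triplicate.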

[31] = molecular target: T1, ATP-dependent translocase ABCB1; assay: Inhibition of human wild type P-gp expressed in BacMam virus infected human HeLa cells assessed as calcein-AM accumulation at 10 uM after 10 mins by flow cytometry; format: cell-based; outline: as §5

T1 sequence (P08183 whole entry): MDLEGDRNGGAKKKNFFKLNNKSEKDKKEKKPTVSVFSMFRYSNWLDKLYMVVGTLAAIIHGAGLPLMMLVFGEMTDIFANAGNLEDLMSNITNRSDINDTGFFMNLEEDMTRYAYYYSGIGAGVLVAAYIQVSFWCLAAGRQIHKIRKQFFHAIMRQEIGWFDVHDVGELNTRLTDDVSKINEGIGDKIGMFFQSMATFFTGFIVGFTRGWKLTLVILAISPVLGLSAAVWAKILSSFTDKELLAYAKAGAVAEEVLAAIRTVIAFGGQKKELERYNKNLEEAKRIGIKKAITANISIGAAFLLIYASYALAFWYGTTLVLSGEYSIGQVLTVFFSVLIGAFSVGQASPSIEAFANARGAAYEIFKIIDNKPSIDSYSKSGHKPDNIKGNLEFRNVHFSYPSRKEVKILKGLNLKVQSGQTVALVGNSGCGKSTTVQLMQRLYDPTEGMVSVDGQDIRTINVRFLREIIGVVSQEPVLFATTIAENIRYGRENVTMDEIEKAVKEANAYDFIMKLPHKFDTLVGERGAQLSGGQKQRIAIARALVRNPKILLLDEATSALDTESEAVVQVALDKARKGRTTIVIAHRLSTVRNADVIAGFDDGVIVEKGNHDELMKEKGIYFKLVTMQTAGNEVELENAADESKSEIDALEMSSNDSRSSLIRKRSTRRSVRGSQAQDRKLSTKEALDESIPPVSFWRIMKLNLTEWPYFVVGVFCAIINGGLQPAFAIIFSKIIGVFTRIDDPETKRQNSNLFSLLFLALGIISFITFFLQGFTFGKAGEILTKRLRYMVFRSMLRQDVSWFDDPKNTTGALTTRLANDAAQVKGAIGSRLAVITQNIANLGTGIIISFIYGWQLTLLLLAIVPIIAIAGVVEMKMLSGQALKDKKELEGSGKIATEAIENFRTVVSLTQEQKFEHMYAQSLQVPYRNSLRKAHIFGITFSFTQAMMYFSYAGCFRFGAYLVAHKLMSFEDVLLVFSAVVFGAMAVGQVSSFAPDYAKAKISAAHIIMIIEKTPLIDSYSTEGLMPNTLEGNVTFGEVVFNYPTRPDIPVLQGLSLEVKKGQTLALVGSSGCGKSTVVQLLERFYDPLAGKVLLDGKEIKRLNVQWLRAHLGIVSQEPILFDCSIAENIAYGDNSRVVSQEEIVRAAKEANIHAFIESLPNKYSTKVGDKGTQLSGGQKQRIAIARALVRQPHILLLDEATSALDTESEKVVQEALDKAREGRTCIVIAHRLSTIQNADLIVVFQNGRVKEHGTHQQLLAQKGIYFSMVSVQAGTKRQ

pIC50 [1]: 5.08
Compound: CC(C)[C@H]1NC(=O)c2csc(n2)[C@@H](C(C)C)NC(=O)c2csc(n2)[C@@H](C(C)C)NC(=O)c2csc1n2

Compound: COc1cc(C(=O)N[C@H](c2nc(C(=O)Nc3ccccc3C(=O)c3ccccc3)cs2)C(C)C)cc(OC)c1OC
Ratio [2]: 1.2
Ratio [3]: 1
inhibition (INH) [4]: Dose-dependent effect
Retention_time [5]: 9.4 min
Ratio [6]: 3.1
Ratio [7]: 1
Ratio [8]: 1
Ratio [9]: 12.9
Ratio [10]: 1.8
Ratio [11]: 2
pEC50 [12]: 7.57
Activity ([12]; human): Dose-dependent effect
Ratio [13]: 1
viability at 10 µM [14]: > 85%
Ratio [15]: 31
viability at 10 µM [16]: > 85%
pIC50 [17]: 6.00
inhibition (INH) ([17]; human, hela, 10 min): Dose-dependent effect
Rf [18]: 0.45
viability at 10 µM [19]: > 85%
Ratio [20]: 1.8
viability at 10 µM [21]: > 85%
Ratio [22]: 8.5
Ratio [23]: 1
Ratio [24]: 2
pIC50 [25]: 6.14
inhibition (INH) [25]: 90%

Compound: CC(C)[C@@H]1NC(=O)c2csc(n2)[C@H](C(C)C)NC(=O)c2csc(n2)[C@H](C(C)C)NC(=O)c2csc1n2
inhibition (INH) [4]: Dose-dependent effect
pIC50 [26]: 5.82
viability at 3 µM [27]: > 85%
pIC50 [1]: 5.57
viability at 3 µM [28]: > 85%
viability at 3 µM [29]: > 85%
viability at 3 µM [30]: > 85%
inhibition (INH) [25]: 90%

Retention_time [5]: 2.2 min
inhibition (INH) [31]: 5%
Rf [18]: 0.2
Compound: COc1cc(C(=O)N[C@H](c2nc(C(=O)NCCc3ccccn3)cs2)C(C)C)cc(OC)c1OC

Retention_time [5]: 3.1 min
inhibition (INH) [31]: 20%
Rf [18]: 0.35
Compound: COc1cc(C(=O)N[C@H](c2nc(C(=O)NCc3ccc4c(c3)OCO4)cs2)C(C)C)cc(OC)c1OC

pIC50 [26]: 5.82
Compound: CCOC(=O)c1csc([C@@H](NC(=O)c2csc([C@@H](NC(=O)c3csc([C@@H](NC(=O)OC(C)(C)C)C(C)C)n3)C(C)C)n2)C(C)C)n1

Source: ChEMBL document CHEMBL3259707, “Design and synthesis of human ABCB1 (P-glycoprotein) inhibitors by peptide coupling of diverse chemical scaffolds on carboxyl and amino termini of (S)-valine-derived thiazole amino acid” (J Med Chem, 2014)
